Source: ChEMBL document CHEMBL3085773, “A general method for making peptide therapeutics resistant to serine protease degradation: application to dipeptidyl peptidase IV substrates” (J Med Chem, 2013)
One block for each molecule: values may come before it. The source made the active and inactive calls. No cut-off for these calls is given here. Square brackets hold non-standard residues; d marks the D form. Peptide text beside a SMILES is read from it. ξ: configuration not given here. ξTle = CC(C)(C)C(N)C(=O)O

Key:
Mus musculus [1] = assay: Antidiabetic activity in db/db mouse assessed as reduction of blood glucose level at 0.2 mg/kg, ip after 60 mins relative to vehicle-treated control; type: functional; parameters: scale not given: the % may be the effect or the level left; conditions: route intraperitoneal
Method in brief: (§1)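 db/db mice given 8 µg/mouse peptide or PBS vehicle ip; fasting blood glucose measured before and at set times after dosing; expressed as percent change from basal FBG; 10 animals per group.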

Mus musculus [2] = assay: Toxicity in C57BL/6 mouse assessed as change in heart weight at 1 mg/kg, ip qd measured on day 7 by necropsy analysis; type: organism-based; parameters: dose 1 mg/kg, route intraperitoneal; conditions: in vivo
Method in brief: (§2)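 C57BL/6 mice dosed ip once daily for seven days at 1 mg/kg or vehicle; necropsy on day 7 after final dose; liver, kidneys, pancreas, heart and brain collected, inspected for gross abnormalities and weighed; twelve animals in study.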

Mus musculus [3] = assay: Toxicity in C57BL/6 mouse assessed as abnormalities in heart at 1 mg/kg, ip qd measured on day 7 by necropsy analysis; type: organism-based; parameters: dose 1 mg/kg, route intraperitoneal; conditions: in vivo; method in brief: as §2
Mus musculus [4] = assay: Toxicity in C57BL/6 mouse assessed as abnormalities in brain at 1 mg/kg, ip qd measured on day 7 by necropsy analysis; type: organism-based; parameters: dose 1 mg/kg, route intraperitoneal; conditions: in vivo; method in brief: as §2
Mus musculus [5] = assay: Toxicity in C57BL/6 mouse assessed as effect on body weight at 1 mg/kg, ip qd administered for 7 days measured every day during compound administration; type: organism-based; parameters: dose 1 mg/kg, route intraperitoneal; conditions: in vivo, 168 h
Method in brief: (§3)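 C57BL/6 mice given 1 mg/kg ip once daily for seven days, or vehicle; body weight and per-cage food intake recorded daily; water consumption measured on days 3 and 7.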

Mus musculus [6] = assay: Toxicity in C57BL/6 mouse assessed as abnormalities in pancreas at 1 mg/kg, ip qd measured on day 7 by necropsy analysis; type: organism-based; parameters: dose 1 mg/kg, route intraperitoneal; conditions: in vivo; method in brief: as §2
Mus musculus [7] = assay: Toxicity in C57BL/6 mouse assessed as effect on food consumption at 1 mg/kg, ip qd administered for 7 days measured every day during compound administration; type: organism-based; parameters: dose 1 mg/kg, route intraperitoneal; conditions: in vivo, 168 h; method in brief: as §3
Mus musculus [8] = assay: Toxicity in C57BL/6 mouse assessed as abnormalities in liver at 1 mg/kg, ip qd measured on day 7 by necropsy analysis; type: organism-based; parameters: dose 1 mg/kg, route intraperitoneal; conditions: in vivo; method in brief: as §2
Mus musculus [9] = assay: Antidiabetic activity in db/db mouse assessed as reduction of blood glucose level at 0.2 mg/kg, ip after 90 mins relative to vehicle-treated control; type: functional; parameters: scale not given: the % may be the effect or the level left; conditions: route intraperitoneal; method in brief: as §1
Mus musculus [10] = assay: Antidiabetic activity in db/db mouse assessed as reduction of blood glucose level at 0.2 mg/kg, ip measured at 240 mins relative to vehicle-treated control; type: functional, organism-based; parameters: dose 0.2 mg/kg; method in brief: as §1
Mus musculus [11] = assay: Toxicity in C57BL/6 mouse assessed as change in liver weight at 1 mg/kg, ip qd measured on day 7 by necropsy analysis; type: organism-based; parameters: dose 1 mg/kg, route intraperitoneal; conditions: in vivo; method in brief: as §2
Mus musculus [12] = assay: Toxicity in C57BL/6 mouse assessed as change in kidney weight at 1 mg/kg, ip qd measured on day 7 by necropsy analysis; type: organism-based; parameters: dose 1 mg/kg, route intraperitoneal; conditions: in vivo; method in brief: as §2
Mus musculus [13] = assay: Toxicity in C57BL/6 mouse assessed as abnormalities in kidney at 1 mg/kg, ip qd measured on day 7 by necropsy analysis; type: organism-based; parameters: dose 1 mg/kg, route intraperitoneal; conditions: in vivo; method in brief: as §2
Mus musculus [14] = assay: Toxicity in C57BL/6 mouse assessed as change in brain weight at 1 mg/kg, ip qd measured on day 7 by necropsy analysis; type: organism-based; parameters: dose 1 mg/kg, route intraperitoneal; conditions: in vivo; method in brief: as §2
Mus musculus [15] = assay: Toxicity in C57BL/6 mouse assessed as effect on water consumption at 1 mg/kg, ip qd administered for 7 days measured on day 3 and day 7; conditions: in vivo, 168 h
Mus musculus [16] = assay: Antidiabetic activity in db/db mouse assessed as reduction of blood glucose AUC (0 to 480 mins) at 0.2 mg/kg, ip; type: functional, organism-based; parameters: dose 0.2 mg/kg
Dipeptidyl peptidase 4 [17] = target: T1, Dipeptidyl peptidase 4 (Homo sapiens, UniProt P27487); assay: Stability of the compound assessed as recombinant human DPP4-mediated compound degradation at 0.1 mM measured after 24 hrs by reverse-phase HPLC/MS analysis; type: ADME; conditions: 100 µM
Method in brief: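 GLP-1 peptides (0.1 mM) incubated at 37 °C with recombinant human DPP IV in 50 mM HEPES, 0.14 M NaCl, pH 8.0, up to 24 h; acid-quenched samples analysed by RP-HPLC-MS for intact peptide.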

Mus musculus [18] = assay: Toxicity in C57BL/6 mouse assessed as change in pancreas weight at 1 mg/kg, ip qd measured on day 7 by necropsy analysis; type: organism-based; parameters: dose 1 mg/kg, route intraperitoneal; conditions: in vivo; method in brief: as §2
Dipeptidyl peptidase 4 [19] = target: T1, Dipeptidyl peptidase 4; assay: Competitive inhibition of human recombinant DPP4 using AP-pNA as substrate preincubated for 30 mins followed by substrate addition measured after 30 mins by spectrophotometric analysis
[20] = target: alpha-lytic protease (alpha-LP) (Lysobacter enzymogenes, UniProt P00778); assay: Stability of the compound assessed as half life of Lysobacter enzymogenes alpha-LP-mediated compound degradation at 0.1 mM by reverse-phase HPLC/MS analysis; type: ADME
Trypsin = Trypsin (Sus scrofa, UniProt P00761); assay: Stability of the compound assessed as half life of porcine pancreatic trypsin-mediated compound degradation at 0.1 mM by reverse-phase HPLC/MS analysis; type: ADME; conditions: pig
[21] = target: DPP4 (dipeptidyl peptidase 4) (Sus scrofa, UniProt P22411); assay: Stability of the compound assessed as porcine DPP4-mediated compound degradation measured intact level at 0.1 mM measured at 30 mins by reverse-phase HPLC/MS analysis; type: ADME; conditions: pig, read-out: Stability
Method in brief: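 Synthetic hexapeptides (0.1 mM) incubated at 37 °C with 10 mU/mL DPP IV purified from porcine kidney in 50 mM HEPES, 0.14 M NaCl, pH 8.0; intact peptide by HPLC-MS, expressed as percent of time-zero value.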

Alpha-lytic protease = Alpha-lytic protease (Lysobacter enzymogenes, UniProt P00778); assay: Stability of the compound assessed as Lysobacter enzymogenes alpha-LP-mediated compound degradation at 0.1 mM after 5 hrs by reverse-phase HPLC/MS analysis; type: ADME; conditions: 100 µM
Sequence of Alpha-lytic protease (P00778 whole entry): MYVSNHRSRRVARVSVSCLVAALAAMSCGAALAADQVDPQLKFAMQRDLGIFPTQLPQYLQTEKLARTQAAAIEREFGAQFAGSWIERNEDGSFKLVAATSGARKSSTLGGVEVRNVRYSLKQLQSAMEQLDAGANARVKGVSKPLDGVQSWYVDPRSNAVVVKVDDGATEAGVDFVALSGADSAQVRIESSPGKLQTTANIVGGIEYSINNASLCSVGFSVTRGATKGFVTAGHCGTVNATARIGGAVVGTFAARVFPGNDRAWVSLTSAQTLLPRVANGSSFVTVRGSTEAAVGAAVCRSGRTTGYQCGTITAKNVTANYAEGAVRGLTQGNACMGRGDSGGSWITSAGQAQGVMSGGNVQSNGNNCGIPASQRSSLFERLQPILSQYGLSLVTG

T1 sequence (P27487 whole entry): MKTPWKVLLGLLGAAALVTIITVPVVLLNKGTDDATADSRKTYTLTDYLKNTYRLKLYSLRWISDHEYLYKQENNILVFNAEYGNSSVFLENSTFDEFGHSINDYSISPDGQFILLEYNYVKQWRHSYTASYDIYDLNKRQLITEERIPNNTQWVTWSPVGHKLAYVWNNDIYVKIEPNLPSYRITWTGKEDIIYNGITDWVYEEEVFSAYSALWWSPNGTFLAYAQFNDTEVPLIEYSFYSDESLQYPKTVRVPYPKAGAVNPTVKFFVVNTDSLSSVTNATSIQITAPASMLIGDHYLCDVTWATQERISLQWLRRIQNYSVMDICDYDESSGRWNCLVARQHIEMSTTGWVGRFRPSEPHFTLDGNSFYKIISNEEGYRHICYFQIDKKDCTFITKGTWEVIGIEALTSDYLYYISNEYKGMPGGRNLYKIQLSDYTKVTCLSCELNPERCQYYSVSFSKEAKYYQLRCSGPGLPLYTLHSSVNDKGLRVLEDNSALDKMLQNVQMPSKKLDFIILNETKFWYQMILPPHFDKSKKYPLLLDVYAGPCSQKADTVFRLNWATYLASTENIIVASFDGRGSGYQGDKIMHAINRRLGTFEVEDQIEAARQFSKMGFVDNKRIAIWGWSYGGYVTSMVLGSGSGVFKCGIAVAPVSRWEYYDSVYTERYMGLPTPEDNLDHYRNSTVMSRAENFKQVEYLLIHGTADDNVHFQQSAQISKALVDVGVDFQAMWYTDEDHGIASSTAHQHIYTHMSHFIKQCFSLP
Sequence of Trypsin (P00761 whole entry): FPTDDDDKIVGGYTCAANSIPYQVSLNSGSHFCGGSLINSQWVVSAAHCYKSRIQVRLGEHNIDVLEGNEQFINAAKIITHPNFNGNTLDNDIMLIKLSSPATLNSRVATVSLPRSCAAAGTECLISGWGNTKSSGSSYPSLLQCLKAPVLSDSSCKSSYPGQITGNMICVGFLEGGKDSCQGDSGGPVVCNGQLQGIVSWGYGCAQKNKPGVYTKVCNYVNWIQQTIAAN
Sequence of alpha-lytic protease (alpha-LP) (P00778 whole entry): as the sequence (P00778 whole entry) above
Sequence of DPP4 (dipeptidyl peptidase 4) (P22411 whole entry): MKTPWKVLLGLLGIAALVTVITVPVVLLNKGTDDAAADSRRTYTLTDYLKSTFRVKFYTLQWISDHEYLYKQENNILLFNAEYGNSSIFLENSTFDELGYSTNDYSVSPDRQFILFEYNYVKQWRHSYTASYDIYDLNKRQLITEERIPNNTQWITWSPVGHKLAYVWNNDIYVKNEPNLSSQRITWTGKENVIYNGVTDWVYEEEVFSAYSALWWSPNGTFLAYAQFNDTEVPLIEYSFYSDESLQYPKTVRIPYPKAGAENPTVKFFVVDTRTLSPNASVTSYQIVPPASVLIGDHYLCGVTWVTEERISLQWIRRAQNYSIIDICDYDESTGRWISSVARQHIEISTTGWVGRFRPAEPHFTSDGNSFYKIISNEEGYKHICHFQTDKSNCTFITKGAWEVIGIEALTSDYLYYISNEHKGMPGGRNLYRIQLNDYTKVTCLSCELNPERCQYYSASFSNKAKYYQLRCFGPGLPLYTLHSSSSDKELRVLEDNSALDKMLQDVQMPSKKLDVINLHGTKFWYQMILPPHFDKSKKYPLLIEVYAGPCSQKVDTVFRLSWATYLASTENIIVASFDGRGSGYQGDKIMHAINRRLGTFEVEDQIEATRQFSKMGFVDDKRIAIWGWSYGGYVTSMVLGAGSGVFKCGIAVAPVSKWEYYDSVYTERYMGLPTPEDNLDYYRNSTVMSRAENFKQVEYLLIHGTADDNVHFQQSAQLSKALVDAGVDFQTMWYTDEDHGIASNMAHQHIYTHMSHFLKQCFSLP

SMILES: CC(C)[C@H](N)C(=O)N1CCC[C@H]1C(=O)NC(C(=O)N1CCC[C@H]1C(=O)N[C@@H](CCCNC(=N)N)C(N)=O)C(C)(C)C (some centres undefined) (H-VP[ξTle]PR-NH2)
- Ki (Dipeptidyl peptidase 4 [19]): 4.5 µM
- Stability (Dipeptidyl peptidase 4 [17]): Stable

SMILES: CC(C)C[C@H](NC(=O)[C@@H](N)CC(C)C)C(=O)N1CCC[C@H]1C(=O)N[C@@H](CCCNC(=N)N)C(=O)N[C@H](C(=O)N[C@@H](C)C(=O)N[C@@H](CC(N)=O)C(=O)NCC(=O)N[C@@H](CO)C(=O)N[C@@H](CO)C(=O)N[C@@H](Cc1ccccc1)C(=O)N[C@H](C(=O)N[C@H](C(=O)N[C@H](C(=O)O)C(C)C)[C@@H](C)O)C(C)C)C(C)C (H-LLPRVANGSSFVTV-OH)
- half-life at 100 µM [20]: 24 min
- half-life at 100 µM (Trypsin): 24 min

SMILES: CC(C)C[C@H](NC(=O)[C@@H]1CCCN1C(=O)[C@H](C)N)C(=O)N[C@@H](CO)C(=O)N[C@@H](Cc1c[nH]c2ccccc12)C(=O)N[C@@H](CO)C(=O)O (H-APLSWS-OH)
- remaining at 0.5 h, 100 µM [21]: < 70%

Further lines, with some results ahead:

- Stability (Dipeptidyl peptidase 4 [17]): Stable
SMILES: CC[C@H](C)[C@H](NC(=O)[C@H](Cc1ccccc1)NC(=O)[C@H](CCC(=O)O)NC(=O)[C@H](CCCCN)NC(=O)[C@H](C)NC(=O)[C@H](C)NC(=O)[C@H](CCC(N)=O)NC(=O)CNC(=O)[C@H](CCC(=O)O)NC(=O)[C@H](CC(C)C)NC(=O)[C@H](Cc1ccc(O)cc1)NC(=O)[C@H](CO)NC(=O)[C@H](CO)NC(=O)[C@@H](NC(=O)[C@H](CC(=O)O)NC(=O)[C@H](CO)NC(=O)[C@@H](NC(=O)[C@H](Cc1ccccc1)NC(=O)[C@@H](NC(=O)CNC(=O)C(NC(=O)[C@H](C)NC(=O)[C@@H](N)Cc1c[nH]cn1)C(C)(C)C(=O)O)[C@@H](C)O)[C@@H](C)O)C(C)C)C(=O)N[C@@H](C)C(=O)N[C@@H](Cc1c[nH]c2ccccc12)C(=O)N[C@@H](CC(C)C)C(=O)N[C@H](C(=O)N[C@@H](CCCCN)C(=O)NCC(=O)N[C@@H](CCCNC(=N)N)C(N)=O)C(C)C (some centres undefined)
- Activity (Mus musculus [1]): 50%
- Activity (Mus musculus [2]): Non-toxic
- Activity (Mus musculus [3]): Non-toxic
- Activity (Mus musculus [4]): Non-toxic
- Activity (Mus musculus [5]): Non-toxic
- Activity (Mus musculus [6]): Non-toxic
- Activity (Mus musculus [7]): Non-toxic
- Activity (Mus musculus [8]): Non-toxic
- Activity (Mus musculus [9]): 45%
- Activity (Mus musculus [10]): inactive
- Activity (Mus musculus [11]): Non-toxic
- Activity (Mus musculus [12]): Non-toxic
- Activity (Mus musculus [13]): Non-toxic
- Activity (Mus musculus [14]): Non-toxic
- Activity (Mus musculus [15]): Non-toxic
- Activity (Mus musculus [16]): Active
- Activity (Mus musculus [18]): Non-toxic

- Stability (Alpha-lytic protease): Stable
SMILES: CC(C)C[C@H](NC(=O)[C@@H](N)CC(C)C)C(=O)N1CCC[C@H]1C(=O)N[C@@H](CCCNC(=N)N)C(=O)N[C@H](C(=O)N[C@@H](C)C(=O)NC(C(=O)NCC(=O)N[C@@H](CO)C(=O)N[C@@H](CO)C(=O)N[C@@H](Cc1ccccc1)C(=O)N[C@H](C(=O)N[C@H](C(=O)N[C@H](C(=O)O)C(C)C)[C@@H](C)O)C(C)C)C(C)(C)C)C(C)C (some centres undefined) (H-LLPRVA[ξTle]GSSFVTV-OH)
